Measured values as given in article PMC3241894 (ACS chemical biology, 2011).

Assays:
[1] = system: FKBP38 and Hsp90 binding interaction; assay: pure protein binding assay FKBP38 and Hsp90; set-up: species or system human; conditions: 100 nM Hsp90, 50 nM GST-FKBP38, 0–10 µM compound
[2] = system: Hsp70; assay: Hsp70 up-regulation in compound-treated cells; type: cell-based; conditions: HCT-116 cells, 24 hours
Summary of the method: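 HCT-116 cells exposed for 24 h to test compound (0–25 µM), or to 17-AAG (0–200 nM) as reference Hsp90 inhibitor. Cells were then harvested and lysed, and lysates probed for Hsp70 by Western blot with GAPDH as loading control. Experiments were repeated three times, reported as mean ± SEM, and compared by unpaired t-test.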

[3] = system: FKBP52 and Hsp90 binding interaction; assay: pure protein binding assay FKBP52 and Hsp90; set-up: species or system human; conditions: 100 nM Hsp90, 50 nM GST-FKBP52, 0–10 µM compound
[4] = system: HeLa cells; assay: Hsp90 over-expression experiments, cell survival; type: cell-based; conditions: pCMV-Hsp90 vs pCMV control, compound 1 50 µM, 2 5 µM, 17-AAG 100 nM
Summary of the method: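 HeLa cells (~30% confluent) were co-transfected by PolyFect with HSP90α and HSP90β plasmids (0.5 µg each) or empty pCMV (1 µg). Hsp90 overexpression was checked by Western blot. After 24 h, cells received DMSO (control), test compound (50 or 5 µM) or 17-AAG (100 nM), and survival was read by CCK-8. Three repeats, mean ± SEM.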

C=CCNC1=C2C[C@@H](C)C[C@H](OC)[C@H](O)[C@@H](C)/C=C(\C)[C@H](OC(N)=O)[C@@H](OC)/C=C\C=C(/C)C(=O)NC(=CC1=O)C2=O [17-AAG, 17-(allylamino)-17-demethoxygeldanamycin]
inhibition of binding between Hsp90 and FKBP38 [1]: do not affect | Hsp70 up-regulation over control [2]: 100% | inhibition of binding between Hsp90 and FKBP52 [3]: do not affect | cytotoxic effect on Hsp90 over-expressing cells relative to control cells [4]: also true
